Results taken from ChEMBL document CHEMBL1151906, “Discovery and structure-activity relationships of pentanedioic acid diamides as potent inhibitors of 11beta-hydroxysteroid dehydrogenase type I” (Bioorg Med Chem Lett, 2009).
≈ marks a conversion by molar mass, not a printed value. Values belong to the compound of their own block, whether it stands above or below them.

Columns and labels:
[1] = target: T1, 11-beta-hydroxysteroid dehydrogenase 1 (Homo sapiens, UniProt P28845); test: Inhibition of human recombinant 11beta-HSD1 expressed in Escherichia coli assessed as cortisol level after 150 mins by HTRF assay
Target sequence in this assay (P28845 whole entry): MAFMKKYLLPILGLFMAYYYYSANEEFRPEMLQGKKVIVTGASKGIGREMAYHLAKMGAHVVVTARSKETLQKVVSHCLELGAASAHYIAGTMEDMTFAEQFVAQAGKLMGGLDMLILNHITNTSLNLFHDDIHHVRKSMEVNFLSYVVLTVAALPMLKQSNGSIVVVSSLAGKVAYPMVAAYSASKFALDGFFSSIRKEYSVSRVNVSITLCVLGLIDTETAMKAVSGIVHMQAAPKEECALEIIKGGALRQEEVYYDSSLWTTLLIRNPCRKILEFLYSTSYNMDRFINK

[2] = target: T1, 11-beta-hydroxysteroid dehydrogenase 1; test: Inhibition of human 11beta-HSD1
Target sequence in this assay (P28845 whole entry): as above

[3] = target: T2, 11-beta-hydroxysteroid dehydrogenase 1 (Mus musculus, UniProt P50172); test: Inhibition of 11beta-HSD1 in mouse liver microsome
Procedure, shortened: (§1)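 Liver microsome fractions (2.5 µg) used as the enzyme source. Run in 30 mM Hepes pH 7.4 with 1 mM EDTA, 1 mM G-6P and cortisone/NADPH (200 nM/200 µM). Incubated 150 min at 37 °C, stopped with 18β-glycyrrhetinic acid, cortisol read by HTRF.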

[4] = target: 11-beta-hydroxysteroid dehydrogenase 1 (Rattus norvegicus, UniProt P16232); test: Inhibition of 11beta-HSD1 in rat liver microsome; type: microsomes; procedure, shortened: as §1
[5] = target: T2, 11-beta-hydroxysteroid dehydrogenase 1; test: Inhibition of 11beta-HSD1 in mouse 3T3L1 cells assessed as cortisol level by HTRF assay; type: cell-based, 3T3-L1
Procedure, shortened: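 3T3L1 cells differentiated 5 days into adipocytes, then cultured 4 days before 150 min exposure to compound (10^-5–10^-7 M). Cortisol in the culture supernatant is measured by HTRF to give 11β-HSD1 activity.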

[6] = target: T3, 11-beta-hydroxysteroid dehydrogenase type 2 (Homo sapiens, UniProt P80365); test: Inhibition of human recombinant 11beta-HSD2 expressed in Escherichia coli assessed as cortisol level after 60 mins by HTRF assay
T3 sequence (P80365 whole entry): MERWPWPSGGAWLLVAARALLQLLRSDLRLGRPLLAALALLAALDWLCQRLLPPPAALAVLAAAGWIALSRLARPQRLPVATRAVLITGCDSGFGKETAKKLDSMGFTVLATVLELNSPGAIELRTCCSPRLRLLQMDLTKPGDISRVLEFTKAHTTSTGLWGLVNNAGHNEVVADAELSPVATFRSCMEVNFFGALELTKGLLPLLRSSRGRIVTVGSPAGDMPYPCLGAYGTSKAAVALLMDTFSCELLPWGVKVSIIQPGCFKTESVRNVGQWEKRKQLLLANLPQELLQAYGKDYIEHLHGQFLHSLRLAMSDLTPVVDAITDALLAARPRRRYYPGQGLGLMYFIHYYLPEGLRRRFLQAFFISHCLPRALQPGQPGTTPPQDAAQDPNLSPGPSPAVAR
Procedure, shortened: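 Enzyme is recombinant human 11β-HSD2 (E. coli-expressed) in 50 mM Tris pH 7.8 with 1 mM MgCl2 and 0.5 mM NAD. Reaction starts with 20 nM cortisol, runs at room temperature, and is stopped with carbenoxolone 10 µM. Cortisol is quantified by HTRF.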

[7] = Solubility in water; type: physicochemical
[8] = Half life in rat plasma at 0.2 mg/kg, iv and 0.5 mg/kg, po; type: ADME, organism-based
Procedure, shortened: (§2)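 Male rats given a low-dose cassette (cocktail): 0.2 mg/kg i.v. and 0.5 mg/kg p.o.; plasma PK parameters are means of 3 rats. Unchanged drug recovered in faeces collected 0–24 h after each route.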

[9] = Bioavailability in rat at 0.2 mg/kg, iv and 0.5 mg/kg, po; type: ADME, organism-based; conditions: in vivo; procedure, shortened: as §2
[10] = Volume of distribution at steady state in rat at 0.2 mg/kg, iv and 0.5 mg/kg, po; type: ADME, organism-based; conditions: in vivo, read-out: Vdss; procedure, shortened: as §2
[11] = Drug absorption in rat assessed as recovery of unchanged drug in feces at 0.2 mg/kg, iv after 24 hrs; type: ADME, organism-based; parameters: dose 0.2 mg/kg, route intravenous; conditions: faeces, read-out: Drug uptake; procedure, shortened: as §2
[12] = Drug absorption in rat assessed as recovery of unchanged drug in feces at 0.5 mg/kg, po after 24 hrs; type: ADME, organism-based; parameters: dose 0.5 mg/kg, route oral; conditions: faeces, read-out: Drug uptake; procedure, shortened: as §2
[13] = Protein binding in human serum; type: ADME, cell-free; conditions: read-out: PB (converted)
[14] = Clearance in rat at 0.2 mg/kg, iv and 0.5 mg/kg, po; type: ADME, organism-based; conditions: in vivo; procedure, shortened: as §2
[15] = target: T1, 11-beta-hydroxysteroid dehydrogenase 1; conditions: at 1 µM
Target sequence in this assay (P28845 whole entry, looked up): as the sequence (P28845 whole entry) above

T2 sequence (P50172 whole entry): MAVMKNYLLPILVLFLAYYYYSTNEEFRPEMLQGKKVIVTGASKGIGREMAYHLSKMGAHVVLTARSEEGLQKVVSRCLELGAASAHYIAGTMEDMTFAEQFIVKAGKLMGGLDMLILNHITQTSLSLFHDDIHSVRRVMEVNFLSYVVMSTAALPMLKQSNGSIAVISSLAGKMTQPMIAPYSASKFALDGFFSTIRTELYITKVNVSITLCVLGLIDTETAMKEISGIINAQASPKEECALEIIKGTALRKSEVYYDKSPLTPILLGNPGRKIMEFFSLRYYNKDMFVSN
Sequence of 11-beta-hydroxysteroid dehydrogenase 1 (Rattus norvegicus, UniProt P16232) (P16232 whole entry): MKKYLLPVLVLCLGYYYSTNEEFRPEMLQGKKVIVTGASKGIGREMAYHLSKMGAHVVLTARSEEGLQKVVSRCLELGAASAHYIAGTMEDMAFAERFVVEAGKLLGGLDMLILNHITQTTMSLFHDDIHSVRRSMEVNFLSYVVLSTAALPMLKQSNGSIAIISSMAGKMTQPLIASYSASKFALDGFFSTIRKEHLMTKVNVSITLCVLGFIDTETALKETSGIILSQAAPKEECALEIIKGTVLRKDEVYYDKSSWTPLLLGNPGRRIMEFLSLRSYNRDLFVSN

Structure (SMILES): O=C(CCCC(=O)NC1C2CC3CC(C2)CC1C3)NC1CC1 (stereo unspecified)
IC50 [1]: > 1000 nM

Structure (SMILES): O=C(O)CC1(CC(=O)NCc2ccc(F)cc2Cl)CCCC1
IC50 [2]: 1200 nM

Structure (SMILES): CN1CCN(C(=O)CC2(CC(=O)O)CCCC2)CC1
inhibition [15]: 0%

Next, values leading:

IC50 [1]: > 1000 nM
Structure (SMILES): CC(C)(CC(=O)NC1CC1)CC(=O)N[C@H]1C2CC3CC1C[C@](C(=O)O)(C3)C2

IC50 [1]: 8 nM | IC50 [3]: 10 nM | IC50 [4]: 31 nM | IC50 [5]: < 1000 nM | IC50 [6]: > 10000 nM | solubility [7]: 491 µg/mL (≈ 1310 µM) | half-life [8]: 36 min | bioavailability [9]: 10% | Vd [10]: 3.1 L/kg | dose excreted at 24 h [11]: 24% | dose excreted at 24 h [12]: 50% | fraction unbound [13]: > 0.8 | clearance [14]: 55 mL/min/kg
Structure (SMILES): CC(C)(CC(=O)NC1CC1)CC(=O)N[C@H]1C2CC3CC1C[C@](C(N)=O)(C3)C2

IC50 [1]: 8 nM | IC50 [3]: 88 nM | IC50 [4]: 980 nM | IC50 [5]: < 100 nM | IC50 [6]: > 10000 nM | solubility [7]: 597 µg/mL (≈ 1710 µM) | half-life [8]: 72 min | bioavailability [9]: 30% | Vd [10]: 2.7 L/kg | dose excreted at 24 h [11]: 20% | dose excreted at 24 h [12]: 22% | fraction unbound [13]: 0.6 | clearance [14]: 30 mL/min/kg
Structure (SMILES): CC(C)(CC(=O)NC1CC1)CC(=O)N[C@H]1C2CC3CC1C[C@](O)(C3)C2

IC50 [1]: 550 nM
Structure (SMILES): CC(C)(CC(=O)NC1CC1)CC(=O)N[C@H]1C2CC3CC1C[C@@](O)(C3)C2
